Consider 1 compound from article PMC3901018 (Chemical communications (Cambridge, England), 2014).

Structures are written as SMILES.

The subject of assay [1] is AR (androgen receptor promoter) G4. Nature of the assay: FRET G4 stabilisation. Format: binding. The note with it: ΔTm at 1 µM; triplicate, Esd ± 0.5 °C.
Assay [2] concerns WI38 (non-transformed lung fibroblast cells). Nature of the assay: 96 hr SRB assay, WI38. Format: cell-based. Particulars: Homo sapiens, WI-38, 96 h, read-out: IC50, WI38. For orientation: Sulforhodamine B stains cellular protein and so reports cell mass.
Assay [3] concerns Panc1 (pancreatic cancer). Briefly: 96 hr SRB assay, Panc1. Particulars: Homo sapiens, PANC-1, 96 h, read-out: IC50, Panc1. Format: cell-based.
The next assay has as its system A549 (lung cancer). Nature of the assay: 96 hr SRB assay, A549. Format: cell-based. The note with it: Homo sapiens, A549, 96 h, read-out: IC50, A549.
In a further assay the test system is HSP90A promoter G4. Nature of the assay: FRET G4 stabilisation. The note with it: ΔTm at 1 µM; triplicate, Esd ± 0.5 °C. Format: binding.
Assay [4] concerns duplex DNA sequence (T-loop). Nature of the assay: FRET melting assay, duplex DNA control. Format: binding. Particulars: ΔTm at 1 µM, Esd ± 0.5 °C. The procedure, abridged:
(§1)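 96-well FRET melting assay using dual-labelled oligonucleotides: human telomeric 21-mer F21T and c-KIT2 G4s, plus T-loop duplex DNA. Test compound at 1 µM. Tm shift obtained by curve fitting to the melting data, from triplicate measurements, Esd ± 0.5 °C. n/a marks unsuccessful curve fitting.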

The test system of assay [5] is ALT (transformed WI38 lung fibroblast cells). Nature of the assay: 96 hr SRB assay, ALT. Format: cell-based. The note with it: Homo sapiens, WI-38, 96 h, read-out: IC50, ALT.
Assay [6] has as its system F21T (human telomeric 21-mer) G4. Nature of the assay: FRET G4 stabilisation. Format: binding. The note with it: ΔTm at 1 µM; triplicate, Esd ± 0.5 °C. Summed up: as §1
In a further assay the test system is c-KIT2 G4. Nature of the assay: FRET G4 stabilisation. Format: binding. The note with it: ΔTm at 1 µM; triplicate, Esd ± 0.5 °C. The procedure, abridged: as §1
A further assay has as its system RCC4 (renal cancer). Briefly: 96 hr SRB assay, RCC4. Format: cell-based. Particulars: Homo sapiens, RCC4, 96 h, read-out: IC50, RCC4.
The test system of a further assay is 786-O (renal cancer). Briefly: 96 hr SRB assay, 786-O. Format: cell-based. The note with it: Homo sapiens, 786-0, 96 h, read-out: IC50, 786-O.
A further assay has as its system HSP90B promoter G4. Nature of the assay: FRET G4 stabilisation. Particulars: ΔTm at 1 µM; triplicate, Esd ± 0.5 °C. Format: binding.
The next assay deals with MCF7 (breast cancer). Nature of the assay: 96 hr SRB assay, MCF7. Format: cell-based. Particulars: Homo sapiens, MCF7, 96 h, read-out: IC50, MCF7.
In assay [7] the test system is F21T G4 versus calf thymus duplex DNA. Briefly: Calf thymus DNA. Format: binding, human. The note with it: 1 µM compound, calf thymus DNA competitor. The procedure, abridged:
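Competition version of the FRET melting assay. Dual-labelled F21T G4 is challenged with unlabelled calf thymus duplex DNA added at high duplex:G4 ratios. Test compound at 1 µM. Read-out is % retention of the F21T Tm shift.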

The subject of assay [8] is Mia-PaCa2 (pancreatic cancer). Briefly: 96 hr SRB assay, Mia-PaCa2. Format: cell-based. The note with it: Homo sapiens, MIA PaCa-2, 96 h, read-out: IC50, Mia-PaCa2.

Regarding `CN1CCN(CCCNc2cc3c4c(c(NCCCN5CCN(C)CC5)cc5c4c2C(=O)N(CCCN2CCOCC2)C5=O)C(=O)N(CCCN2CCOCC2)C3=O)CC1` [Compound 8, 4,9-bis((3-(4-methyl-piperazin-1-yl)propyl)amino)-2,7-bis(3-morpholinopropyl) benzo-[lmn] [3,8] phenanthroline-1,3,6,8(2H,7H)-tetraone], in assay [1], the “FRET G4 stabilization ΔTm, AR” value came to 15.9 °C. Moreover, the IC50 was 230 nM in [2]; 3 nM in [3]; 19 nM with A549 (lung cancer); 63 nM in assay [5]; 560 nM in the assay on RCC4 (renal cancer); 320 nM in the assay with 786-O (renal cancer). Further, the IC50 in the assay on MCF7 (breast cancer) came to 70 nM; in assay [8] it was 11 nM. For the same compound, in the assay with HSP90A promoter G4, the “FRET G4 stabilization ΔTm, HSP-90A” value is 33.1 °C. Besides, the “FRET ΔTm, T-loop duplex” value in assay [4] was 4.9 °C. For the same compound, the “FRET G4 stabilization ΔTm, F21T” value in [6] worked out at 26.6 °C. For the same compound, the “FRET G4 stabilization ΔTm, c-KIT2” value in the assay on c-KIT2 G4 was determined as 22.0 °C. Besides, the “FRET G4 stabilization ΔTm, HSP-90B” value in the assay with HSP90B promoter G4 came to 28.6 °C. In assay [7] (G4:CT 1:1), the “% retention of the F21T ΔTm, G4:CT 1:1” value was 100%. For the same compound, the “% retention of the F21T ΔTm, G4:CT 1:10” value in [7] (G4:CT 1:10) is listed as 100%. The “% retention of the F21T ΔTm, G4:CT 1:300” value in assay [7] (G4:CT 1:300) is reported as 27.2%.

The IC50 is the concentration that gives 50% inhibition.
